Experimental data reported in ChEMBL document CHEMBL1131170 (J Med Chem, 1998).
The source made the active and inactive calls. The calls are words filed in the database; no cut-off is given here.

What was measured:
[1] = molecular target: T1, Protein farnesyltransferase (Homo sapiens, UniProt P49354+P49356); experiment: Inhibitory activity against human Farnesyltransferase; assay type: protein-complex assay
Outline: (§1)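 Compounds in 100% DMSO diluted 20-fold, giving 5% DMSO final. Farnesyl transfer measured; IC50 determined.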

[2] = molecular target: T1, Protein farnesyltransferase; experiment: inhibitory activity against human Farnesyltransferase; assay type: protein-complex assay; outline: as §1
[3] = molecular target: T1, Protein farnesyltransferase; experiment: Inhibition of human Farnesyltransferase using Ras-CVLS; assay type: protein-complex assay
[4] = inhibition of human Geranylgeranyl transferase using Ras-CVIM
HepG2 [5] = experiment: Inhibition of cholesterol biosynthesis in HepG2 cells at 21 uM; assay type: functional; details: Homo sapiens
Outline: (§2)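 HepG2 cells seeded at 2 × 10^5/well on day 0, fed delipidated-serum medium on day 3 and again on day 5, when compounds in DMSO were added for 4 h. Labeled with [14C]acetate (3 µCi/mL) for 2 h, then saponified, acidified, petroleum ether extracted twice, TLC on silica (petroleum ether–ethyl ether–acetic acid 75:25:1), phosphor imaging; incorporation into cholesterol.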

HepG2 [6] = experiment: Inhibition of cholesterol biosynthesis in HepG2 cells at 106 uM; assay type: functional; details: Homo sapiens; outline: as §2
HepG2 [7] = experiment: Inhibition of cholesterol biosynthesis in HepG2 cells at 42 uM; assay type: functional; details: Homo sapiens; outline: as §2
[8] = Inhibition of human Geranylgeranyl transferase using Ras-CAIL
[9] = molecular target: T1, Protein farnesyltransferase; experiment: Inhibition of human Farnesyltransferase at 100 uM; assay type: protein-complex assay
HepG2 [10] = experiment: Inhibition of cholesterol biosynthesis in HepG2 cells at 2.5 uM; assay type: functional; details: Homo sapiens
Outline: (§3)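 HepG2 cells seeded on day 0; fresh medium with delipidated serum on day 3 and again on day 5, when compounds (DMSO stocks) were added for 4 h. Extracts were separated by silica TLC (petroleum ether–ethyl ether–acetic acid 75:25:1) and quantified by phosphor imaging as cholesterol incorporation.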

HepG2 [11] = experiment: Inhibition of cholesterol biosynthesis in HepG2 cells at 25 uM; assay type: functional; details: Homo sapiens; outline: as §3
[12] = molecular target: T1, Protein farnesyltransferase; experiment: (§4) Inhibition of human Farnesyltransferase; assay type: protein-complex assay; outline: as §1
[13] = molecular target: T1, Protein farnesyltransferase; experiment: Inhibition of human Farnesyltransferase, inactive at 100 uM; assay type: protein-complex assay
[14] = molecular target: T1, Protein farnesyltransferase; experiment: as §4; assay type: protein-complex assay; outline: as §1; remark: listed apart in the source
[15] = molecular target: T1, Protein farnesyltransferase; experiment: as §4; assay type: protein-complex assay; outline: as §1; remark: listed apart in the source
[16] = molecular target: T1, Protein farnesyltransferase; experiment: as §4; assay type: protein-complex assay; outline: as §1; remark: listed apart in the source
HepG2 [17] = experiment: Inhibition of cholesterol biosynthesis in HepG2 cells at 81 uM; assay type: functional; details: Homo sapiens; outline: as §2
[18] = molecular target: T1, Protein farnesyltransferase; experiment: as §4; assay type: protein-complex assay; outline: as §1; remark: listed apart in the source
[19] = molecular target: T1, Protein farnesyltransferase; experiment: as §4; assay type: protein-complex assay; outline: as §1; remark: listed apart in the source
HepG2 [20] = experiment: Inhibition of cholesterol biosynthesis in HepG2 cells at 32 uM; assay type: functional; details: Homo sapiens; outline: as §2
HepG2 [21] = experiment: Inhibition of cholesterol biosynthesis in HepG2 cells at 16 uM; assay type: functional; details: Homo sapiens; outline: as §2
[22] = molecular target: T1, Protein farnesyltransferase; experiment: as §4; assay type: protein-complex assay; outline: as §1; remark: listed apart in the source
[23] = molecular target: T1, Protein farnesyltransferase; experiment: as §4; assay type: protein-complex assay; details: concentration not given here; outline: as §1
[24] = molecular target: T1, Protein farnesyltransferase; experiment: as §4; assay type: protein-complex assay; details: concentration not given here; outline: as §1; remark: listed apart in the source

Row | Structure (SMILES) | IC50 [1] [µM] | IC50 [2] [µM] | further results
1 | CC(C)CCCC(C)C1CCC2C3CCC(=O)C(CCC(=O)O)C3CC[C@]12C (stereo not given in full) | 1.2 | – | –
2 | CCC(CC)C(=O)OCC(=O)[C@@]1(O)CCC2C3CCC4=CC(=O)CC[C@]4(C)C3C(=O)C[C@@]21C (stereo not given in full) | – | 56 | –
3 | C[C@]12CCC(=O)C=C1CCC1C2C(=O)C[C@@]2(C)C1CC[C@]2(O)C(=O)COC(=O)CC(CC(=O)O)C(=O)O (stereo not given in full) | – | 50 | –
4 | C[C@H](CCC(O)C(C)(C)O)[C@H]1CC[C@@]2(C)C3=C(CC[C@]12C)[C@@]1(C)C[C@@H](O)C(=O)C(C)(C)[C@@H]1CC3 (stereo not given in full) [CLAVARINONE] | – | 15 | IC50 [3]: 8 µM; IC50 [4]: > 50 µM; inhibition at 21 µM (HepG2 [5]): 59%; inhibition at 106 µM (HepG2 [6]): 97%; inhibition at 42 µM (HepG2 [7]): 74%; IC50 [8]: 35 µM
5 | C[C@]12CC(=O)C3C(CCC4=CC(=O)CC[C@@]43C)C1CCC2C(=O)CO (stereo not given in full) | – | > 100 | –
6 | C[C@]12C=C(C=O)C(=O)C=C1CCC1C2C(=O)C[C@@]2(C)C1CC[C@@]21OCOC12COCO2 (stereo not given in full) | – | 1.2 | –
7 | C[C@]12C=CC(=O)C=C1CC[C@@H]1[C@@H]2[C@@H](O)C[C@@]2(C)[C@H]1CC[C@]2(O)C(=O)COC(=O)CCC(=O)O | – | – | inhibition [9]: 36%
8 | CC(C)CCCC(C)C1CCC2C3CCC(=O)[C@](C)(CCC(=O)O)C3CC[C@]12C (stereo not given in full) | 40 | – | –
9 | CCOC(=O)C[C@H](C[C@@]1(C)C(=O)C[C@H](CC)C2C3CCC(C(C)CCCC(C)C)[C@@]3(C)CCC21)C(=O)O (stereo not given in full) | 40 | – | –
10 | C[C@@H]1CC2C3CCC4=CC(=O)C=C[C@]4(C)C3C(=O)C[C@]2(C)[C@]12OCOC21COCO1 (stereo not given in full) | – | > 100 | –
11 | COC(=O)CC[C@@]1(C)C(=O)CCC2C1C(=O)C[C@@]1(C)C2CC[C@@]12OCOC21COCO1 (stereo not given in full) | 26 | – | –
12 | CC(C)CCCC(C)C1CCC2C3C(CC[C@]12C)[C@@](C)(CCC(=O)O)C(=O)C[C@@H]3C (stereo not given in full) | 0.9 | – | –
13 | COC(=O)CC[C@@]1(C)C(=O)C[C@H](C)C2C3CCC(C(C)CCCC(C)C)[C@@]3(C)CCC21 (stereo not given in full) | – | > 100 | –
14 | CC(=O)OCC(=O)[C@@]1(O)C(C)CC2C3CCC4=CC(=O)C=C[C@]4(C)C3=CC[C@@]21C (stereo not given in full) | – | 40 | –
15 | CC(CCC(=O)O)C1CCC2C3C(CC[C@]12C)[C@@](C)(CCC(=O)O)C(=O)C[C@@H]3C (stereo not given in full) | 31 | – | –
16 | C[C@]12CCC(=O)C=C1CCC1C2C(=O)C[C@@]2(C)C1CCC2(O)C(=O)COC(=O)CCC(=O)O (stereo not given in full) | – | 24 | –
17 | CC(CCC(=O)O)C1CC[C@H]2[C@@H]3CCC4CC(=O)CC[C@]4(C)[C@H]3CC(=O)[C@]12C (stereo not given in full) | – | – | inhibition [9]: 33%
18 | CC[C@H]1CC(=O)[C@](C)(CCC(=O)O)C2CC[C@]3(C)C(C(C)CCCC(C)C)CCC3C21 (stereo not given in full) | 60 | – | –
19 | CC(=O)OCC(=O)[C@@]1(O)CC[C@H]2[C@@H]3CCC4=CC(=O)CC[C@]4(C)[C@H]3C(=O)C[C@@]21C [CORTISONE ACETATE] | – | 12 | –
20 | CC(C)C(=O)OCC(=O)[C@@]1(O)CCC2C3CCC4=CC(=O)CC[C@]4(C)C3C(=O)C[C@@]21C (stereo not given in full) | – | 15 | –
21 | CC(C)CCCC(C)C1CCC2C3CCC4=CC(=O)[C@H](CC(=O)O)C[C@]4(C)C3CC[C@]12C (stereo not given in full) | – | > 100 | –
22 | CCOC(=O)C[C@@H]1C[C@@]2(C)C(=CC1=O)CCC1C3CCC(C(C)CCCC(C)C)[C@@]3(C)CCC12 (stereo not given in full) | – | > 100 | –

Row | Structure (SMILES) | IC50 [1] [µM] | IC50 [2] [µM] | further results
23 | C[C@]1(CCC(=O)O)C(=O)CCC2C1C(=O)C[C@@]1(C)C2CC[C@@]12OCOC21COCO1 (stereo not given in full) | 29 | – | –
24 | CC(=O)C1CCC2C3CCC(=O)[C@](C)(CCC(=O)O)C3C(=O)C[C@]12C (stereo not given in full) | > 100 | – | –
25 | CC(C)CCCC(C)C1CCC2C3C(CC[C@]12C)[C@@](C)(C[C@@H](CC(=O)O)C(=O)O)C(=O)C[C@@H]3C (stereo not given in full) | 0.04 | – | –
26 | CC(CCCC(C)(C)O)[C@H]1CC[C@H]2C3CC=C4C[C@@H](O)CC[C@]4(C)[C@H]3CC[C@]12C (stereo not given in full) | – | – | inhibition at 2.5 µM (HepG2 [10]): 87%; inhibition at 25 µM (HepG2 [11]): 90%
27 | CC[C@H]1CC(=O)[C@](C)(C[C@@H](CC(=O)O)C(=O)O)C2CC[C@]3(C)C(C(C)CCCC(C)C)CCC3C21 (stereo not given in full) | 3 | – | –
28 | CC(=O)OCC(=O)[C@@]1(O)CCC2C3CCC4=CC(=O)CC[C@]4(C)C3[C@@H](O)C[C@@]21C (stereo not given in full) | – | – | inhibition [9]: 6%
29 | C[C@]1(C(=O)O)C(=O)CCC2C1C(=O)C[C@@]1(C)C2CC[C@@]12OCOC21COCO1 (stereo not given in full) | > 100 | – | –
30 | CC(C)C(=O)OCC(=O)C1CCC2C3CCC(=O)[C@](C)(CCC(=O)O)C3C(=O)C[C@]12C (stereo not given in full) | 40 | – | –
31 | CC(C)CCCC(C)C1CCC2C3CCC(=O)[C@](C)(C[C@@H](CC(=O)O)C(=O)O)C3CC[C@]12C (stereo not given in full) | – | – | IC50 [12]: 190 nM
32 | CCC(CC)C(=O)OCC(=O)[C@@]1(O)CCC2C3CCC4=CC(=O)CC[C@]4(C)C3[C@@H](O)C[C@@]21C (stereo not given in full) | – | > 100 | –
33 | C[C@]12C=C(C3OCCO3)C(=O)C=C1CCC1C2C(=O)C[C@@]2(C)C1CC[C@@]21OCOC12COCO2 (stereo not given in full) | – | 38 | –
34 | CC(C)CCCC(C)C1CCC2C3CC[C@@H](C(=O)O)[C@](C)(CCC(=O)O)C3CC[C@]12C (stereo not given in full) | 21 | – | –
35 | CC(C)CCCC(C)C1CCC2C3CC=C4C(C)(C)C(=O)CC[C@]4(C)C3CC[C@]12C (stereo not given in full) | – | – | inhibition [13]: inactive
36 | CCOC(=O)C[C@H](C[C@@]1(C)C(=O)CCC2C3CCC(C(C)CCCC(C)C)[C@@]3(C)CCC21)C(=O)O (stereo not given in full) | > 100 | – | –
37 | CC(C)(CC(=O)O)CC(=O)OCC(=O)[C@@]1(O)CCC2C3CCC4=CC(=O)CC[C@]4(C)[C@@]3(F)[C@@H](O)C[C@@]21C (stereo not given in full) | – | 48 | –
38 | CC[C@H]1CC2=CC(=O)CC[C@]2(C)C2CC[C@]3(C)C(C(C)CCCC(C)C)CCC3C21 (stereo not given in full) | – | > 100 | –
39 | C[C@]12CCC(=O)C=C1CC[C@@H]1[C@@H]2[C@@H](O)C[C@@]2(C)[C@H]1CC[C@]2(O)C(=O)COC(=O)CCC(=O)O | – | – | inhibition [9]: 46%
40 | CC(=O)OCC(=O)[C@@]1(O)CCC2C3CCC4=CC(=O)CC[C@]4(C)C3CC[C@@]21C (stereo not given in full) | – | – | inhibition [9]: 6%
41 | CC(C)=CCCC(C)C1CC[C@@]2(C)C3=C(CC[C@]12C)[C@@]1(C)CCC(=O)C(C)(C)C1CC3 (stereo not given in full) | – | 12 | –
42 | CC(C)(CC(=O)O)CC(=O)OCC(=O)[C@@]1(O)CCC2C3CCC4=CC(=O)C=C[C@]4(C)[C@@]3(F)[C@@H](O)C[C@@]21C (stereo not given in full) | – | – | inhibition [9]: 63%
43 | C[C@H](CCC(O)C(C)(C)O)[C@H]1CC[C@@]2(C)C3=C(CC[C@]12C)[C@@]1(C)C[C@@H](OC(=O)CC(C)(O)CC(=O)O)C(=O)C(C)(C)[C@@H]1CC3 (stereo not given in full) [CLAVARIC ACID] | – | – | IC50 [3]: 0.35 µM; FPTase activity (fM ug-1 min-1) [14]: 7340; inhibition ([14]; concentration not given here): 70%; IC50 [4]: > 50 µM; FPTase activity (fM ug-1 min-1) [15]: 2390; FPTase activity (fM ug-1 min-1) [16]: 694; inhibition at 81 µM (HepG2 [17]): 69%; FPTase activity (fM ug-1 min-1) [18]: 3340; FPTase activity (fM ug-1 min-1) [19]: 592; inhibition at 32 µM (HepG2 [20]): 0%; inhibition at 16 µM (HepG2 [21]): 0%; IC50 [8]: 21 µM; FPTase activity (fM ug-1 min-1) [22]: 3330; inhibition [23]: 81%; inhibition [24]: 84%
44 | C[C@H]1CC2C3CCC4=CC(=O)C=C[C@]4(C)C3C(=O)C[C@]2(C)[C@]12OCOC21COCO1 (stereo not given in full) | – | 96 | –
